Values after ≈ are worked out from the molar mass of the structure shown.
Legend:
[1] = AUC in rat at 20 mg/kg, po; type: ADME, organism-based; parameters: dose 20 mg/kg, route oral; settings: plasma
In short: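 Female CD rats were dosed orally at 20 mg/kg, with a separate 5 mg/kg IV arm. Exposure (AUC) was taken from the plasma profile after the oral dose.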

[2] = Intrinsic clearance in human liver microsomes; type: ADME, Microsome; settings: read-out: CLH
[3] = Intrinsic clearance in rat liver microsomes; type: ADME, Microsome; settings: read-out: CLH
[4] = Solubility of the compound at pH 7; type: physicochemical; settings: buffer
[5] = Volume of distribution at steady state in rat at 5 mg/kg, iv; type: ADME, organism-based; parameters: dose 5 mg/kg, route intravenous; settings: in vivo, read-out: Vdss
In short: (§1)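 Rat PK used a 5 mg/kg intravenous dose and a 20 mg/kg oral dose.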

[6] = Oral bioavailability in rat at 20 mg/kg; type: ADME, organism-based; settings: in vivo; in short: as §1
[7] = Clearance in rat at 5 mg/kg, iv; type: ADME, organism-based; parameters: dose 5 mg/kg, route intravenous; settings: in vivo
In short: (§2)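 Female CD rats received 5 mg/kg IV (20 mg/kg PO arm). Female CD1 mice received 5 mg/kg IV (10 mg/kg PO arm). Male and female beagles and male cynomolgus monkeys each received 1 mg/kg IV (2 mg/kg PO arm). Clearance and half-life were derived from plasma concentration–time profiles after the IV dose.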

[8] = Aqueous solubility of the compound; type: physicochemical
[9] = Apparent permeability from basal to apical side of human Caco2 cells; type: ADME, cell-based; settings: Caco-2
[10] = Apparent permeability from apical to basal side of human Caco2 cells; type: ADME, cell-based; settings: Caco-2
Plasma [11] = test: Plasma concentration in nu/nu mouse xenografted with human A2780 cells at 100 mg/kg, po; type: ADME, organism-based; parameters: dose 100 mg/kg, route oral; settings: in vivo
In short: (§3)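 A2780 tumor-bearing mice were given oral doses (3, 10, 60 and 100 mg/kg were examined). Tumor AKT Ser473 phosphorylation and plasma exposure were measured, with the 10 h time point sampled.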

[12] = Drug uptake in tumor in nu/nu mouse xenografted with human A2780 cells at 60 mg/kg, po; type: ADME, organism-based, Neoplasm; parameters: dose 60 mg/kg, route oral; settings: in vivo, read-out: Drug uptake
In short: (§4)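 A2780 tumor-bearing mice received a single oral dose. Tumors and plasma were sampled at 10 h. Tumor pAKT Ser473 was assessed for target modulation, and compound concentrations were measured in plasma and tumor.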

[13] = Clearance in beagle dog at 1 mg/kg, iv; type: ADME, organism-based, Canis lupus familiaris; parameters: dose 1 mg/kg, route intravenous; settings: in vivo; in short: as §2
[14] = Clearance in cynomolgus monkey at 1 mg/kg, iv; type: ADME, organism-based, Macaca fascicularis; parameters: dose 1 mg/kg, route intravenous; settings: in vivo; in short: as §2
[15] = Drug uptake in tumor in nu/nu mouse xenografted with human A2780 cells at 100 mg/kg, po; type: ADME, organism-based, Neoplasm; parameters: dose 100 mg/kg, route oral; settings: in vivo, read-out: Drug uptake; in short: as §4
[16] = Half life in CD rat at 5 mg/kg, iv; type: ADME, organism-based; parameters: dose 5 mg/kg, route intravenous; settings: in vivo; in short: as §2
[17] = Clearance in CD1 mouse at 5 mg/kg, iv; type: ADME, organism-based; parameters: dose 5 mg/kg, route intravenous; settings: in vivo; in short: as §2
[18] = Oral bioavailability in CD1 mouse at 10 mg/kg; type: ADME, organism-based; settings: in vivo
In short: (§5)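 Female CD1 mice were dosed at 5 mg/kg IV and 10 mg/kg PO.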

[19] = Oral bioavailability in cynomolgus monkey at 2 mg/kg; type: ADME, organism-based, Macaca fascicularis; settings: in vivo
In short: (§6)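 Male cynomolgus monkeys were dosed at 1 mg/kg IV and 2 mg/kg PO.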

[20] = Volume of distribution at steady state in cynomolgus monkey at 1 mg/kg, iv; type: ADME, organism-based, Macaca fascicularis; parameters: dose 1 mg/kg, route intravenous; settings: in vivo, read-out: Vdss; in short: as §6
[21] = Volume of distribution at steady state in CD rat at 5 mg/kg, iv; type: ADME, organism-based; parameters: dose 5 mg/kg, route intravenous; settings: in vivo, read-out: Vdss
In short: (§7)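 Female CD rats were dosed at 5 mg/kg IV and 20 mg/kg PO.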

[22] = Oral bioavailability in CD rat at 20 mg/kg; type: ADME, organism-based; settings: in vivo; in short: as §7
[23] = Volume of distribution at steady state in CD1 mouse at 5 mg/kg, iv; type: ADME, organism-based; parameters: dose 5 mg/kg, route intravenous; settings: in vivo, read-out: Vdss; in short: as §5
[24] = Oral bioavailability in beagle dog at 2 mg/kg; type: ADME, organism-based, Canis lupus familiaris; settings: in vivo
In short: (§8)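 Male and female beagle dogs were dosed at 1 mg/kg IV and 2 mg/kg PO.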

[25] = Half life in cynomolgus monkey at 1 mg/kg, iv; type: ADME, organism-based, Macaca fascicularis; parameters: dose 1 mg/kg, route intravenous; settings: in vivo; in short: as §2
Plasma [26] = test: Plasma concentration in nu/nu mouse xenografted with human A2780 cells at 60 mg/kg, po; type: ADME, organism-based; parameters: dose 60 mg/kg, route oral; settings: in vivo; in short: as §3
[27] = Half life in beagle dog at 1 mg/kg, iv; type: ADME, organism-based, Canis lupus familiaris; parameters: dose 1 mg/kg, route intravenous; settings: in vivo; in short: as §2
[28] = Volume of distribution at steady state in beagle dog at 1 mg/kg, iv; type: ADME, organism-based, Canis lupus familiaris; parameters: dose 1 mg/kg, route intravenous; settings: in vivo, read-out: Vdss; in short: as §8
[29] = Clearance in CD rat at 5 mg/kg, iv; type: ADME, organism-based; parameters: dose 5 mg/kg, route intravenous; settings: in vivo; in short: as §2
[30] = Half life in CD1 mouse at 5 mg/kg, iv; type: ADME, organism-based; parameters: dose 5 mg/kg, route intravenous; settings: in vivo; in short: as §2
[31] = Lipophilicity, log D at pH 7.4; type: physicochemical; settings: buffer
[32] = Dissociation constant, pKa of the compound; type: physicochemical
[33] = Oral bioavailability in rat at 10 mg/kg; type: ADME, organism-based; settings: in vivo
In short: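 Rat PK used a 5 mg/kg intravenous dose and a 10 mg/kg oral dose.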

[34] = AUC in rat at 10 mg/kg, po; type: ADME, organism-based; parameters: dose 10 mg/kg, route oral; settings: plasma

Compound: N#Cc1cc(N)ncc1-c1cc(N2CCOCC2)nc(N2CCOCC2)n1
- AUC [1]: 86 µM·h
- microsomal CLint [2]: ≤ 9 µL/min/mg
- microsomal CLint [3]: ≤ 9 µL/min/mg
- solubility [4]: 11 µM (≈ 4.04 µg/mL)
- Vd [5]: 1.6 L/kg
- bioavailability [6]: 98%
- clearance [7]: 11 mL/min/kg

Compound: Nc1ncc(-c2cc(Nc3cnc4ccccc4c3)nc(N3CCOCC3)n2)c(C(F)(F)F)n1
- AUC [1]: 26 µM·h
- Vd [5]: 2.8 L/kg
- clearance [7]: 11 mL/min/kg

Compound: Nc1cc(Cl)c(-c2cc(N3CCOCC3)nc(N3CCOCC3)n2)cn1
- AUC [1]: 29 µM·h
- microsomal CLint [2]: ≤ 9 µL/min/mg
- microsomal CLint [3]: ≤ 9 µL/min/mg
- solubility [4]: 45 µM (≈ 17 µg/mL)
- Vd [5]: 1.11 L/kg
- bioavailability [6]: 69%
- clearance [7]: 22 mL/min/kg

Compound: Nc1ncc(-c2cc(Nc3cnc4ccccc4c3)nc(N3CCOCC3)n2)cn1
- AUC [1]: 7 µM·h

Compound: Nc1cc(C(F)(F)F)c(-c2cc(Nc3cnc4ccccc4c3)nc(N3CCOCC3)n2)cn1
- solubility [8]: 0.3 µg/mL (≈ 0.642 µM)
- AUC [1]: 114 µM·h
- Papp B→A [9]: 2.15 ×10⁻⁶ cm/s
- Vd [5]: 2.6 L/kg
- Papp A→B [10]: 1.56 ×10⁻⁶ cm/s
- clearance [7]: 8 mL/min/kg

Compound: Nc1ncc(-c2cc(N3CCOCC3)nc(N3CCOCC3)n2)c(=O)[nH]1
- AUC [1]: 24 µM·h
- microsomal CLint [2]: ≤ 9 µL/min/mg
- microsomal CLint [3]: ≤ 9 µL/min/mg
- solubility [4]: 22 µM (≈ 7.91 µg/mL)
- Vd [5]: 2.8 L/kg
- bioavailability [6]: 56%
- clearance [7]: 24 mL/min/kg

Compound: Nc1ncc(-c2cc(N3CCOCC3)nc(N3CCOCC3)n2)cn1
- microsomal CLint [2]: ≤ 9 µL/min/mg
- microsomal CLint [3]: ≤ 9 µL/min/mg
- solubility [4]: 25 µM (≈ 8.58 µg/mL)

Compound: Nc1cc(C(F)(F)F)c(-c2cc(N3CCOCC3)nc(N3CCOCC3)n2)cn1 [BUPARLISIB]
- concentration (Plasma [11]): 2000 nM
- concentration [12]: 2000 nM
- clearance [13]: 7.3 mL/min/kg
- clearance [14]: 13 mL/min/kg
- concentration [15]: 2000 nM
- half-life [16]: 660 min
- clearance [17]: 11 mL/min/kg
- bioavailability [18]: 71%
- AUC [1]: 178 µM·h
- bioavailability [19]: 44%
- microsomal CLint [2]: ≤ 9 µL/min/mg
- Vd [20]: 3.1 L/kg
- microsomal CLint [3]: ≤ 9 µL/min/mg
- solubility [4]: 132 µM (≈ 54.2 µg/mL)
- Vd [21]: 3.1 L/kg
- bioavailability [22]: 50%
- Vd [5]: 3.1 L/kg
- Vd [23]: 1.4 L/kg
- bioavailability [24]: > 100%
- half-life [25]: 216 min
- concentration (Plasma [26]): 2000 nM
- half-life [27]: 396 min
- Vd [28]: 3.1 L/kg
- bioavailability [6]: 50%
- clearance [29]: 3 mL/min/kg
- half-life [30]: 96 min
- clearance [7]: 3 mL/min/kg
- logD [31]: 2.9
- pKa [32]: 5.1

Compound: Nc1ncc(-c2cc(N3CCOCC3)nc(N3CCOCC3)n2)c(C(F)(F)F)n1
- AUC [1]: 62 µM·h
- microsomal CLint [2]: ≤ 9 µL/min/mg
- microsomal CLint [3]: ≤ 9 µL/min/mg
- solubility [4]: 61 µM (≈ 25.1 µg/mL)
- Vd [5]: 2.1 L/kg
- bioavailability [6]: 83%
- clearance [7]: 11 mL/min/kg

Compound: Nc1ncc(-c2cc(N3CCOCC3)nc(N3CCOCC3)n2)c(N)n1
- bioavailability [33]: 68%
- AUC [34]: 64 µM·h
- microsomal CLint [2]: ≤ 9 µL/min/mg
- microsomal CLint [3]: ≤ 9 µL/min/mg
- solubility [4]: 8 µM (≈ 2.87 µg/mL)
- Vd [5]: 4.5 L/kg
- clearance [7]: 9 mL/min/kg
